In the library only some 1.5% were active in any assay of this set; here they are far more common.
Rin1-Abl PPI inh: inhibitors of Rin1-Abl protein binding, primary screen, biochemical, TR-FRET; Tyrosine-protein kinase ABL1 (Homo sapiens) + Ras and Rab interactor 1 (Homo sapiens), …; actives 0.4% (n = 360,000); inhibition, % at 7.35 µM; AID 588664, 2011; in the data active = inhibition above about 5%, passing the limit was not always enough
PKA-R1A act: activators of PKA-R1A holoenzyme, primary screen, biochemical, fluorescence polarization, Cy5-IP20, bovine R1A, mouse PKAc. PKA-R1A dissociation; scaled: DMSO 0%, 113 µM cGMP 100%. activation, % at 11.4 µM. actives 0.083% (n = 340,000). AID 504707, 2011;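 active = percent activation above the mean of all tested compounds plus 3 SD, cut at about 19% in these data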;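 note: higher means more PKAc released from R1A so a rise in polarization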
Tb MetRS inh: T. brucei MetRS inhibitors, primary screen, biochemical, luminescence; purified T. brucei MetRS, ATP depletion, Kinase-Glo luminescence; inhibition, % at 11.9 µM; actives 0.4% (n = 360,000); AID 624268, 2012;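 active = inhibition above a per-plate cutoff of the control wells' mean inhibition plus 3 SD, cut at about 5.5% in these data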;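 note: 0% = DMSO wells median and 100% = median of wells with control inhibitor compound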
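Test system: purified T. brucei MetRS enzyme. Also added: ATP, methionine and E. coli bulk tRNA substrates. Compound: 11.9 µM single point. Schedule: 15 min enzyme-compound preincubation, 2 h reaction, 10 min detection, 25 °C. Signal: luciferase luminescence of residual ATP, Kinase-Glo. Evaluation: percent inhibition versus plate control medians. Controls: DMSO wells, low control.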
PKA-R2B act: activators of PKA-R2B holoenzyme, primary screen, biochemical, fluorescence polarization, Cy5-IP20, human; PKA-R2B holoenzyme dissociation; R2B truncated from residue 108, S112A mutant; 0% DMSO only, 100% 113 µM cGMP; actives 0.079% (n = 340,000); activation, % at 11.4 µM;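 active = activation above a cutoff set at the mean over all compounds plus 3 SD, cut at about 18% in these data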;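 note: higher means more holoenzyme dissociation and a rise in polarization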
Cardio protect: cardioprotection against H2O2-induced cell death, primary screen, uHTS, H9c2 cells, ATPLite luminescence | H9c2 cardiomyocytes, H2O2 injury protection, 2 h | protection from H2O2 cell death, % at 20 µM | actives 0.63% (n = 360,000) | AID 588492, 2011;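 active = compounds giving at least 50% protection of heart cells from peroxide-induced death in the single-dose screen, raw or plate-pattern-corrected value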;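 note: 0% = DMSO wells with peroxide and 100% = DMSO wells without peroxide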
* marks the source's active call; other numbers are inactive results; x = no result shown; ! = a repeat was not active.

SMILES	Rin1-Abl PPI inh	PKA-R1A act	Tb MetRS inh	PKA-R2B act	Cardio protect
Cc1nn(C)c(NC(=O)c2ccccc2Cl)c1Cl	1.1	-3.7	0.0	-2.2	-1.4
O=C(CSc1nc2ccccc2c(=O)[nH]1)N1CCN(S(=O)(=O)c2ccccc2)CC1	0.9	-4.6	-0.1	-15.7	56.4*
CCC(=O)Nc1c(C#N)c2nc3ccccc3nc2n1-c1ccc(C)cc1	1.4	10.8	0.0	-3.8	-6.7
S=C(NCCSCc1ccc(Cl)cc1Cl)Nc1ccccc1	0.8	-9.5	69.7*	-13.7	-32.7
COc1ccccc1CNS(=O)(=O)c1ccc(Cl)s1	1.9	7.8	-0.3	7.8	-1.1
COc1ccc(CSc2nc3ccccc3c(=O)[nH]2)cc1F	2.3	-1.8	0.7	-4.1	53.2*
Cc1cc(C)n(-c2ccc3cccc(NS(C)(=O)=O)c3n2)n1	0.7	-2.4	-0.6	-9.0	88.3*
CC(=O)NC(c1ccco1)c1cc(F)c2cccnc2c1O (stereo unspecified)	11.0	-8.6	-0.2	-1.6	50.5*
COc1ccc(C)cc1NC(=O)C1CCN(S(=O)(=O)c2ccc3c(c2)C(C)(C)C(=O)N3C)CC1	-5.3	0.0	-0.5	-4.2	10.1
COc1ccc(NS(=O)(=O)c2ccc3ccccc3c2)c2ncccc12	0.3	-3.0	-0.2	-1.3	59.2*
CC(C)C(NC(=O)c1ccc(C(C)(C)C)cc1)C(=O)NCC(c1ccccc1)N(C)C (stereo unspecified)	-2.1	6.4	-0.2	1.6	-9.9
CCN(CC)c1cc(Cl)c2nonc2c1N	-1.4	-7.9	0.4	4.1	3.8
NC(=O)c1oc2ccccc2c1NC(=O)c1ccco1	-1.6	0.7	-0.1	-5.0	71.7*
CN(C(=O)c1ccc(NC(=O)Cc2ccc(NC(=O)C3CCN(C(=O)C4CCCCC4)CC3)cc2)cc1)C1CCCC1	4.0	0.7	-0.2	-10.4	-17.9
O=c1oc2ccc3ccccc3c2cc1-c1nnc(-c2ccccc2)o1	-1.4	6.1	-1.7	8.7	80.5*
O=C(NC1CCCCC1)N1CCC(c2nc3ccccc3[nH]2)CC1	-0.9	1.3	1.5	11.2	-1.3
COc1ccc(CCn2c(=N)c(C(=O)NCCN3CCOCC3)cc3c(=O)n4cccc(C)c4nc32)cc1OC	-5.8	-14.7	-0.2	-9.5	61.3*
Cc1ccc(S(=O)(=O)N2CCN(S(=O)(=O)c3ccccc3Br)CC2)cc1	-1.3	-9.9	-0.9	-3.9	-5.9
CC(=O)NC(C)c1cc(Cl)c2cccnc2c1O (stereo unspecified)	6.0	-5.0	-0.5	1.3	57.6*
COc1cc(NC(=O)c2ccc(-c3cn[nH]c3)c3ccoc23)cc(OC)c1OC	-0.9	x	0.9	x	66.5*
C#CCOCCOCCOCCNc1nc(N2CCN(C(=O)CCCCCCCCCCNC(=O)[C@H](CCCCN)n3cc(C)nn3)CC2)nc(N2CCN(C(=O)CCCCCCCCCCNC(=O)[C@@H]([C@H](C)CC)n3cc(CCCCCN)nn3)CC2)n1	12.2*	7.7	-0.6	2.6	-4.5
O=C(Cn1[nH]c(=O)c2ccccc2c1=O)OCC(=O)N(Cc1ccccc1)Cc1ccccc1	3.3	-13.3	-0.7	-9.5	105.7*
Cc1cnc(C(=O)OCC(=O)N2c3ccccc3CC2C)cn1 (stereo unspecified)	-0.5	-0.3	-0.6	8.3	-3.8
NC(=O)C12CCCC(Br)(CCC1)C2	-1.1	-3.9	-0.4	1.2	10.9
Cc1ccc(C(=O)OCC(=O)Nc2ccccc2)cc1NC(=O)c1ccco1	-3.7	-8.0	-1.6	5.9	5.1
SMILES	Rin1-Abl PPI inh	PKA-R1A act	Tb MetRS inh	PKA-R2B act	Cardio protect
Cc1nc2ccccc2c(=O)[nH]1	0.6	-3.4	-0.3	-3.8	68.7*
Cc1ccc(CN(C)C(=O)c2ccccc2NC(=O)c2ccccc2)o1	-0.6	3.8	-0.5	-3.0	-2.7
CC[C@]12c3[nH]c4ccccc4c3CCN1C(=O)C(CC(=O)NC/C=C(\C)CCC=C(C)C)C[C@@H]2C(=O)N1CCN(C(=O)c2ccco2)CC1 (stereo partly specified)	-2.9	-11.7	0.1	0.1	12.4
Nc1nc(Nc2ccccc2)nc(NC2CCCCC2)c1[N+](=O)[O-]	1.7	-7.7	-0.9	-9.6	-15.5
CCC(C)c1ccccc1N1CC(C(=O)N(C)CC(=O)Nc2cccc(F)c2)CC1=O (stereo unspecified)	1.5	4.6	0.2	2.6	-4.4
CC(=O)N1C(=O)N(C(C)=O)C2C1N(C)C(=O)N2C(C)=O (stereo unspecified)	3.9	4.8	0.5	-2.6	-2.6
C#CCOCCOCCOCCNc1nc(N2CCN(C(=O)CCCCCCCCCCNC(=O)Cn3cc(C[C@@H](C)O)nn3)CC2)nc(N2CCN(C(=O)CCCCCCCCCCNC(=O)[C@H](CCCCN)n3cc(C[C@@H](C)CC)nn3)CC2)n1	6.2	-2.1	-0.1	-5.1	-3.3
OCCNc1nc(Nc2ccc(O)cc2)nc2ccccc12	-2.2	-0.9	5.5	-1.2	-2.6
Nc1cc(N)nc(CS)n1	-2.1	-12.2	-0.1	-2.0	-1.7
CCCCCOc1ccc(C(=O)CCC(=O)Nc2ccc(NC(C)=O)cc2)cc1	0.6	-17.8	-1.6	-6.7	-4.4
COC(=O)N(C)C[C@H]1OCc2cn(nn2)CCCC(=O)N([C@@H](C)CO)C[C@@H]1C	-2.4	x	-0.7	x	3.6
COc1ccc(NCc2n[nH]c(=O)c3ccccc23)cc1	-5.5	2.9	0.0	2.8	76.0*
Cc1ccc(C(=O)Nc2cccc(C(F)(F)F)c2)cc1NC(=O)c1csc(-c2ccncc2)n1	2.4	-5.7	-0.5	-7.9	54.8*!
CC(NC(=O)C1CC=CCC1C(=O)O)C1CC2CCC1C2 (stereo unspecified)	-1.1	-15.5	-0.6	-0.2	-1.5
CC(NC(=O)Cn1nc(C(=O)O)c2ccccc2c1=O)c1ccccc1 (stereo unspecified)	0.3	-6.4	1.2	2.2	80.8*
COc1ccc(C(=O)O/N=C(/c2ccccc2)c2ccncc2)cc1OC	-2.3	-15.9	-0.3	-0.4	58.8*
Cc1csc(NC(=O)CSc2nnc(-c3ccco3)n2C)n1	1.2	-5.1	-1.2	3.5	6.0
CCCn1c(SCC(=O)Nc2cc(C(=O)O)ccc2C)nc2sc3c(c2c1=O)CCC3	3.0	2.9	-0.1	-4.7	3.8
CCN(CC)S(=O)(=O)c1ccc(NC(=O)c2ccc(Sc3nncn3C)c([N+](=O)[O-])c2)cc1	-4.7	-6.5	-0.8	5.2	-2.5
O=C(N/N=C/c1ccccn1)c1cc(-c2ccncc2)nc2ccccc12	-0.3	4.3	0.7	5.7	76.7*
Cn1c(=O)c2cc(NC(=O)Nc3ccccc3)ccc2n1Cc1ccccc1	0.8	x	2.4	x	-1.4

Screening data (PubChem)
